The results in this text go back to ChEMBL document CHEMBL3784930, “Design, synthesis and biological evaluation of N,N-3-phenyl-3-benzylaminopropanamide derivatives as novel cholesteryl ester transfer protein inhibitor” (Bioorg Med Chem, 2016).

Usually IC50 stands for the concentration at which inhibition is half-maximal.

The structures appear in SMILES notation.

The first test relates to Syrian golden hamster. Nature of the test: Antidyslipidemic activity in high cholesterol/lipid diet fed golden syrian hamster assessed as reduction in LDL-cholesterol levels at 30 mg/kg/day, po administered for 2 weeks relative to control. It is filed as functional, Mesocricetus auratus. On the set-up: scale not given: the % may be the effect or the level left.
Settings: not given
A digest of the protocol:
(§1)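 Male Golden Syrian hamsters (8 weeks old, 120-130 g) were randomized by weight into control and treated groups (n = 6). Dyslipidemia was induced with a high cholesterol and lipid diet for 5 weeks. Dosing was oral at 30 mg/kg/day for two weeks in ethanol/cremophor/saline 5:5:90. Blood was drawn from the orbit, and serum lipid levels were compared with controls.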
`CCOC(=O)c1ccc(N2CCN(C(=O)CCN(Cc3ccc(F)cc3)c3cccc(Oc4ccccc4)c3)CC2)cc1`: the Activity was 24.6%.

The target of a further test is Cholesteryl ester transfer protein (Homo sapiens) (UniProt P11597). Nature of the test: Inhibition of recombinant CETP by BODIPY-CE fluorescence assay.
Settings: not given
With `COc1ccc(C(CC(=O)c2ccccc2)Nc2ccc(Cl)cc2)cc1OC` (configuration not stated), the IC50 came to 8.06 µM.

The subject of the next test is Syrian golden hamster. The experiment in a line: Antidyslipidemic activity in high cholesterol/lipid diet fed golden syrian hamster assessed as increase in HDL-cholesterol levels at 30 mg/kg/day, po administered for 2 weeks relative to control. The class given is functional, Mesocricetus auratus.
Settings: not given
A digest of the protocol: as §1
In the case of `CCOC(=O)c1ccc(N2CCN(C(=O)CCN(Cc3ccc(F)cc3)c3cccc(Oc4ccccc4)c3)CC2)cc1`, the Activity is given as 21.7%.

The next test concerns the target T1, Cholesteryl ester transfer protein (Homo sapiens, UniProt P11597).
T1 sequence (P11597 whole entry): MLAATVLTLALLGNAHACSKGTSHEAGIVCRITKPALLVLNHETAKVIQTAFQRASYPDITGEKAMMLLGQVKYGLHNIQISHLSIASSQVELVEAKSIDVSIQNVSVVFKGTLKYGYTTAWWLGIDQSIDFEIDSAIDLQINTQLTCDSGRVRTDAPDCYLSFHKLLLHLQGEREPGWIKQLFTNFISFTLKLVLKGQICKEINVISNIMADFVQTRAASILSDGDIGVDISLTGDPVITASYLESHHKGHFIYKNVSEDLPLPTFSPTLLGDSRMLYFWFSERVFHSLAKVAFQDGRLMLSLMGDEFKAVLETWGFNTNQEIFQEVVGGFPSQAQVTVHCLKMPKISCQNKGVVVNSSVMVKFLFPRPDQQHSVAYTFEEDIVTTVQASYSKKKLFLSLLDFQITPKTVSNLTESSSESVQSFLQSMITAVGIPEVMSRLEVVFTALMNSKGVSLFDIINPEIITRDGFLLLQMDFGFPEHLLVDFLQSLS
Nature of the test: Inhibition of full-length human recombinant CETP expressed in CHO cells by BODIPY-CE fluorescence assay. The class given is cell-based.
Settings: not given
In the case of `O=C(CCN(Cc1ccc(F)cc1)c1ccc(Cl)c(Cl)c1)NC1CCCCC1`, the 50% inhibitory concentration (IC50) amounted to 10.7 µM.

In the case of `CCOC(=O)c1ccc(N2CCN(C(=O)CCN(Cc3ccc(F)cc3)c3cccc(-c4ccccc4)c3)CC2)cc1`, the IC50 is 3.1 µM.

`COc1ccc(N2CCN(C(=O)CCN(Cc3ccc(F)cc3)c3cccc(Oc4ccccc4)c3)CC2)cc1`: the 50% inhibitory concentration (IC50) stood at 2.8 µM.

As to `O=C(CCN(Cc1ccc(F)cc1)c1ccc(Cl)c(C(F)(F)F)c1)N1CCN(c2ccccc2)CC1`, the half-maximal inhibitory concentration (IC50) came to 37.8 µM.

On to `CCc1cc(N(CCC(=O)N2CCN(c3ccccc3)CC2)Cc2ccc(F)cc2)ccc1Cl`, for which the IC50 was 19.5 µM.

As for `CC(C)(C)NC(=O)CCN(Cc1ccc(F)cc1)c1ccc(Cl)c(Cl)c1`, the half-maximal inhibitory concentration (IC50) turned out to be 29.6 µM.

With `O=C(CCN(Cc1ccc(F)cc1)c1ccc(Cl)c(Cl)c1)N1CCOCC1`, the half-maximal inhibitory concentration (IC50) is 14.2 µM.

Regarding `O=C(CCN(Cc1ccc(F)cc1)c1ccc(Cl)c(Cl)c1)N1CCN(c2ncccn2)CC1`, the IC50 stood at 11.8 µM.

For `O=C(CCN(Cc1ccc(F)cc1)c1ccc(Cl)c(Cl)c1)NC1CC1`, the 50% inhibitory concentration (IC50) is more than 50 µM.

Regarding `O=C(CCN(Cc1ccc(F)cc1)c1ccc(Cl)c(Cl)c1)N1CCN(c2ccccc2)CC1`, the concentration for half-maximal inhibition (IC50) was 5.2 µM.

`COc1ccc(N2CCN(C(=O)CCN(Cc3ccc(F)cc3)c3ccc(Cl)c(Cl)c3)CC2)cc1`: the IC50 amounted to 3.5 µM.

On to `CCOC(=O)c1ccc(N2CCN(C(=O)CCN(Cc3ccc(F)cc3)c3ccc(Cl)c(Cl)c3)CC2)cc1`, for which the IC50 is 2.8 µM.

For the compound `COc1ccc(N2CCN(C(=O)CCN(Cc3ccc(F)cc3)c3cccc(-c4ccccc4)c3)CC2)cc1`, the IC50 was found to be 7.3 µM.

Regarding `Cc1cc(N(CCC(=O)N2CCN(c3ccccc3)CC2)Cc2ccc(F)cc2)ccc1Br`, the IC50 came out at 13.9 µM.

With `CCCCN(CC1CC1)C(=O)CCN(Cc1ccc(F)cc1)c1ccc(Cl)c(Cl)c1`, the IC50 was more than 50 µM.

For `O=C(CCN(Cc1ccc(F)cc1)c1cccc(-c2ccccc2)c1)N1CCN(c2ccccc2)CC1`, the half-maximal inhibitory concentration (IC50) is 11.3 µM.

For a further test, the species on record is Homo sapiens. The experiment in a line: Reduction in LDL-cholestrol levels in mild dyslipidemia patient at 5 to 10 mg. It is filed as functional. On the set-up: scale not given: the % may be the effect or the level left.
Settings: not given
In turn, `CCOC(=O)N1c2ccc(C(F)(F)F)cc2[C@@H](N(Cc2cc(C(F)(F)F)cc(C(F)(F)F)c2)c2ncc(OCCCC(=O)O)cn2)C[C@H]1CC` [OBICETRAPIB] returned an Activity of 45.3%.

The next test has as its system Homo sapiens. The experiment in a line: In vivo inhibition of CETP in human whole plasma at 120 mg for 14 days. The class given is functional, organism-based. The following applies: 336 h.
`CCOC(=O)N1c2ccc(C(F)(F)F)cc2[C@@H](N(Cc2cc(C(F)(F)F)cc(C(F)(F)F)c2)C(=O)OC)C[C@H]1CC` [TORCETRAPIB]: the half-maximal inhibitory concentration (IC50) worked out at 0.05 µM.

For a further test, the species on record is Homo sapiens. Nature of the test: Increase in HDL-cholestrol levels in mild dyslipidemia patient at 10 mg. It is filed as functional.
Settings: not given
For the compound `CCOC(=O)N1c2ccc(C(F)(F)F)cc2[C@@H](N(Cc2cc(C(F)(F)F)cc(C(F)(F)F)c2)c2ncc(OCCCC(=O)O)cn2)C[C@H]1CC` [OBICETRAPIB], the Activity stood at 179.1%.
